Bioassay records as filed in PubChem BioAssay.
TNF necrop inh: blocks TNF-alpha induced death of Jurkat FADD-/- cells | Jurkat FADD-/- TNF necroptosis rescue, ATP luminescence, 24 h; 0 = TNF only, 100 = no-TNF cells | activation (protection from cell death), % at 10 µM | 220,000 tested, 0.068% active | AID 463075;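 active = activation, meaning protection from cell death, of at least 50% relative to plate controls; inactive = activation below 50%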;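 also: necroptosis triggered by 40 ng/mL TNF-alpha added together with compound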
Rad51 HR inh: Rad51 (human) homologous recombination inhibition | 200,000 tested, 0.085% active | hRad51 DNA strand exchange, fluorescence dequenching | inhibition, % at 10 µM | AID 1385;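 active = inhibition above 40% at the single screening dose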;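 also: 0% = DMSO control wells and 100% = blanks with heterologous ssDNA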
Target sequence (Q06609 whole entry, looked up): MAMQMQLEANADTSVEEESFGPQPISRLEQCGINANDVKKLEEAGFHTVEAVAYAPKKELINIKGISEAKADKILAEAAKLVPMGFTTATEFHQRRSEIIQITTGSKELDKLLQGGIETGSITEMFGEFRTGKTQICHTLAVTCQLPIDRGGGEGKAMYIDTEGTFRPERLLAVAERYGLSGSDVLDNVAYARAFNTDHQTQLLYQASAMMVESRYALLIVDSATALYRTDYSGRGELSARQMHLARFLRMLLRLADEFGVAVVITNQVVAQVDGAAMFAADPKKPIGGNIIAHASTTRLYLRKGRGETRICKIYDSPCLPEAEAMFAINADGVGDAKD
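Material: human Rad51–ssDNA filaments; Probe or stimulus: labelled 47-mer dsDNA for strand exchange; Doses: single 10 µM dose; Incubation: 37 °C 15-min filament assembly, 30-min compound preincubation, 15-min exchange; Technique: FRET fluorescence dequenching, excitation 485 nm, emission 520 nm; Measure: Fluorescence-based percent inhibition, control- and blank-normalised; Benchmarks: plate control and blank wells.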
L929 necroptosis: blocks zVAD induced death of L929 cells | L929 zVAD necroptosis rescue, ATP luminescence, 24 h; with zVAD 60 µM | viability rescue, % at 10 µM | 220,000 tested, 0.38% active | AID 1377;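 active = activation, scaled between plate controls, above about 75%, limit read from the data; inactive = activation under that limit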;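 also: 0% = zVAD with DMSO and 100% = DMSO alone without zVAD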
SDO1 yeast rescue: restores growth of sdo1-depleted yeast | z-score at 10 µM | S. cerevisiae sdo1-depleted JHY4D growth rescue, OD600 30 h; stronger effect = higher value; pdr5 snq2 efflux-pump mutant strain | 140,000 tested, 0.21% active;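 active = z-score above 3 at both the 24 hr and the 30 hr optical density reads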;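 also: z-score against mean and SD of all compound wells on the same plate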
zVAD necrop conf: confirmed blocker of zVAD induced death in L929 cells; 760 tested, 16% active; activation (protection from necroptosis), % at 10 µM; L929 zVAD-induced necroptosis rescue, ATP luminescence, 24 h; shares compounds with L929 necroptosis; AID 463117;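 active = mean protection from necroptosis of at least 50% over duplicate tests; inactive = mean protection below 50%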;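 also: 0% = cells with zVAD alone and 100% = vehicle cells without zVAD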
* hit, by the source's call; . = not tested or not shown. Compounds with a hit are over-represented: about 0.64% of the library has one in this group of screens.

SMILES	TNF necrop inh	Rad51 HR inh	L929 necroptosis	SDO1 yeast rescue	zVAD necrop conf
COc1ccc(/C=C2\N=C(SC)NC2=O)cc1	64*	3	91*	-1.2	77*
O=S(=O)(CC(CN1CCOCC1)N1CCOCC1)c1ccccc1 (stereo not drawn)	1	9	0	.	.
Cc1cc(-c2c(C)[nH]n(-c3ccccc3)c2=O)n[nH]1	0	4	0	.	.
COc1ccc(OC)c(-c2cc(C(F)(F)F)c3c(n2)sc2c(O)cc(=O)[nH]c23)c1	2	-6	0	0.07	.
Cc1cc(C(=O)N/N=C/c2cccnc2)n[nH]1	39	9	84*	.	6
Cc1cccc2[nH]c(-c3ccc(NC(=O)c4ccco4)cc3)nc12	0	-2	84*	-0.78	2
Cn1c(N)c(C(=O)N/N=C/c2ccccc2)sc1=S	5	18	75*	.	76*
Cc1cccc(OCCCC(=O)Nc2nccs2)c1	9	13	89*	.	3
CSc1nc2ccc(Nc3nc(N4CCOCC4)nc(N4CCOCC4)n3)cc2s1	1	-7	84*	-1.1	2
COc1ccc(-c2nnn(CC(=O)NCc3ccccc3)n2)cc1OC	-1	4	-1	1	.
CCCCC(=O)Nc1nc2ccc3nc(C)sc3c2s1	7	0	46	-2.5	.
CC(C)(C)n1cnc2cc(NS(=O)(=O)c3ccccc3)ccc21	1	11	0	-0.59	.
O=C(Nc1ccc(F)c(Cl)c1)Nc1ccc(Cl)cn1	1	.	17	.	.
COCCCn1c(C)nc2c(c1=O)c1nc3ccccc3nc1n2CCc1ccccc1	-1	3	0	-1.1	.
O=c1cc(-c2cccnc2)oc2c1ccc1ccccc12	-11	-52	75*	.	2
CCN1CC(CN(C)Cc2nc(-c3ccc(OC)c4ccccc34)oc2C)CC1=O (stereo not drawn)	3	-4	0	.	.
N#Cc1ccc(NCC(=O)Nc2ccc3c(c2)OCCO3)cc1	2	1	66	.	.
CC(=O)Nc1ccc2c(c1)ncn2-c1ccccc1	1	.	68	.	.
O=S(=O)(CC(CN1CCCCC1)N1CCCCC1)c1ccc2ccccc2c1 (stereo not drawn)	-5	-6	76*	.	2
N#Cc1cccc(NCC(=O)Nc2ccc3c(c2)OCCO3)c1	2	0	77*	.	2
COc1cc(/C=N/Nc2ccccn2)ccc1O	43	.	87*	.	75*
Cc1ccc(Nc2cc(C)nn2-c2nc(C)cc(=O)[nH]2)cc1	9	5	78*	-2.3	53*
COc1cc(/C=N\Nc2nc3ccccc3[nH]2)cc(OC)c1OC	15	3	81*	1.8	48
Cc1cc(C(=O)C(=O)O)c(C)n1-c1ccc(Cl)c(Cl)c1	0	-1	1	.	.
Cc1ccc(S(=O)(=O)NNC(=O)c2sc3nc(C)cc(C)c3c2-n2cccc2)cc1	-2	1	0	-1.5	.
SMILES	TNF necrop inh	Rad51 HR inh	L929 necroptosis	SDO1 yeast rescue	zVAD necrop conf
Cc1cnc(NC(=O)Nc2ccc(Cl)cc2)s1	-15	-14	78*	.	0
Cc1c(NC(=O)CSc2nc3ccccc3s2)c(=O)n(-c2ccccc2)n1C	2	7	-1	1	.
Cc1ccc(C(=O)Nc2cccc(C(F)(F)F)c2)cc1Nc1cnccn1	0	0	82*	.	70*
Cc1ccc(C(=O)Nc2cccc(C(F)(F)F)c2)cc1NC(=O)c1ccno1	-1	-4	74	.	.
COc1ccc(CCNC(=O)C/C(C)=N/NC(=O)C(c2ccccc2)c2ccccc2)cc1OC	36	.	80*	.	10
COc1cc(NC(=S)Nc2cccc(Cl)c2Cl)c(OC)cc1Cl	-6	0	0	-1.6	.
CN1CCC(=NNC(=O)c2cn(-c3ccccc3)nc2-c2ccccc2)CC1	2	7	0	1.1	.
COc1cc(OC)c(OC)cc1/C=N/Nc1nc2ccccc2[nH]1	1	-5	1	.	.
O=C(Nc1cnccn1)c1cccc(C(F)(F)F)c1	0	-2	2	-0.35	.
CCOc1cc(/C=C(\C#N)c2[nH]nc(N)c2C#N)ccc1O	2	-2	81*	0.91	39
CCOC(=O)c1c(NC(=S)Nc2ccc(F)cc2)sc2c1CCC2	0	0	-2	-1.1	.
N#CC(C#N)=C1C(=O)N(CCN2CCCCC2)c2ccccc21	-28	2	90*	.	35
COCCNC(=O)C(c1cccnc1)N(Cc1ccc(C)cc1)C(=O)Cn1nnc2ccccc21 (stereo not drawn)	0	-18	-1	.	.
CCOC(=O)c1c(C)[nH]c(O)c1C=Nc1ccccc1	-12	-7	87*	-0.38	0
COc1cc(NC(=O)c2ccccn2)cc(OC)c1OC	0	-21	0	.	.
CCc1ccc2c(c1)C(=O)C(=O)N2CC(=O)Nc1ccc(NC(=O)c2ccccn2)cc1	-2	-3	78*	.	24
COC(=O)c1ccc(NC(=O)c2cccc(C)c2[N+](=O)[O-])cc1	4	0	85*	.	3
N=C1S/C(=C\c2ccc(O)cc2)C(=O)N1c1ccc(F)cc1	2	24	80*	.	1
COc1ccc(N2CCN(C(=O)c3cn(C4CCCC4)c(=O)c4c3c3ccccc3n4C)CC2)cc1	-1	.	1	-1.5	.
CCC(CC)C(=O)Nc1cccc(C(=O)Nc2nccs2)c1	3	4	67	-1.2	.
COc1cc(NC(=O)c2cnc(N)s2)cc(C(=O)Nc2cccc(C(F)(F)F)c2)c1	6	6	79*	.	74*
C(=N\Nc1ncnc2sc3c(c12)CCC3)/c1cccs1	-14	-9	81*	-1.9	40
CCOc1ccc2nc(NC(=O)C3CCCN(S(=O)(=O)c4cccs4)C3)sc2c1 (stereo not drawn)	1	3	88*	-1	5
O=C1NCC(O)=C1C=Nc1ccccc1O	14	-14	77*	.	7
O=C(CSc1nc(-c2ccccc2)c(-c2ccccc2)[nH]1)NCCN1C(=O)CSC1=O	-3	-3	0	0.22	.
SMILES	TNF necrop inh	Rad51 HR inh	L929 necroptosis	SDO1 yeast rescue	zVAD necrop conf
CCCn1c(=O)[nH]c(=O)c2c1nc(-c1ccccc1)n2CCN1CCOCC1	0	-9	0	0.28	.
O=C(Nc1ncc2c(n1)-c1ccccc1CC2)C1CC1	-4	-5	76*	.	2
COc1ccc(NC(=O)c2cc(-c3ccco3)nc3ccccc23)cc1S(=O)(=O)N1CCOCC1	-13	.	1	.	.
CCCOc1ccc(NC(=O)CC2C(=O)N(Cc3ccccc3)C(=S)N2Cc2cccs2)cc1 (stereo not drawn)	1	24	0	-0.35	.
COc1ccc(N/N=C(/C(N)=O)C2=NC(C)(C)Cc3ccccc32)cc1	2	10	76*	-1.2	39
C/C(N)=C(\C#N)C(=O)NCc1ccccn1	1	-1	2	-0.86	.
CCOC(=O)CN1C(=O)C(O)(CC(=O)c2cccc(OC)c2)c2ccccc21 (stereo not drawn)	-15	-5	0	1	.
Nc1c(C(=O)NCC2CCCO2)c2nc3ccccc3nc2n1-c1ccccc1 (stereo not drawn)	-9	13	86*	-0.82	33
COc1ccc(/C=N/Nc2nc3ccccc3o2)cc1O	18	-8	86*	0.37	49
